From ChEMBL document CHEMBL1135913, “Structure-based design, synthesis, and biological evaluation of irreversible human rhinovirus 3C protease inhibitors. 6. Structure-activity studies of orally bioavailable, 2-pyridone-containing peptidomimetics” (J Med Chem, 2002)

How the values were obtained:
[1] = biological target: T1, Human rhinovirus A protease (Human rhinovirus sp.) (UniProt Q4U254); experiment: Inhibitory activity against Human Rhinovirus Protease 3C (serotype 14); settings: Rhinovirus B
T1 sequence (whole entry): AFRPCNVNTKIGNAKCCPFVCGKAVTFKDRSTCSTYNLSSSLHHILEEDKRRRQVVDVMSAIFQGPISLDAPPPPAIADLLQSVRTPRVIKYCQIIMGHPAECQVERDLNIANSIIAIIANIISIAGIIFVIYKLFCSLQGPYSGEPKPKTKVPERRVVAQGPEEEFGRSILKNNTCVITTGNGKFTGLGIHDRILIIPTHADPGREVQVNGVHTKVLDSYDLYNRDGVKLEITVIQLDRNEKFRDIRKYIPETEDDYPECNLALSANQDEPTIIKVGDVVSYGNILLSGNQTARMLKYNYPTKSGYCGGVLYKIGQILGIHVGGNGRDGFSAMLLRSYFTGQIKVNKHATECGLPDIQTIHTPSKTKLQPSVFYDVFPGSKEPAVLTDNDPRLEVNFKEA

[2] = biological target: T1, Human rhinovirus A protease (Human rhinovirus sp.); experiment: (§1) cytotoxicity against HRV Protease 3CP (serotype 14)
[3] = biological target: T2, Human rhinovirus A protease (Human rhinovirus sp., UniProt Q4U254); experiment: Inhibition of HRV Protease 3CP (serotype 14).; set-up: species or system Rhinovirus B
T2 sequence (Q4U254 whole entry): T1 sequence (whole entry)

[4] = biological target: T1, Human rhinovirus A protease (Human rhinovirus sp.); experiment: cytotoxicity against HRV Protease 3CP (serotype 10),; format: functional
[5] = biological target: T1, Human rhinovirus A protease (Human rhinovirus sp.); experiment: cytotoxicity against HRV Protease 3CP (serotype 1A),; format: functional
[6] = biological target: T1, Human rhinovirus A protease (Human rhinovirus sp.); experiment: cytotoxicity against HRV Protease 3CP (serotype 14),; format: functional
[7] = biological target: T1, Human rhinovirus A protease (Human rhinovirus sp.); experiment: as §1; format: functional
[8] = Loss of compound (%metabolized) after 30 min exposure to human liver microsomes; format: ADME, Microsome; settings: read-out: Metabolism
Outline: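 Pooled human liver microsomes (1 mg/mL, 6–8 livers) with 2 mM NADPH in 100 mM potassium phosphate pH 7.4 were preincubated 1 min at 37 °C. Compound was added at 25 μM and incubated 30 min, then quenched with acetonitrile. Loss was measured against time-zero controls by reversed-phase HPLC with UV at 215 nm.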

[9] = biological target: T1, Human rhinovirus A protease (Human rhinovirus sp.); experiment: cytotoxicity against HRV Protease 3CP (serotype 10); format: functional
[10] = biological target: T1, Human rhinovirus A protease (Human rhinovirus sp.); experiment: cytotoxicity against HRV Protease 3CP (serotype 1A); format: functional
[11] = Half life upon exposure to human plasma; format: ADME, cell-free
Outline: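 Pooled heparinized human plasma from 10 donors (stored at -70 °C), or 100 mM potassium phosphate buffer pH 7.4, n = 3 each. Compound added from fresh 5 mM acetonitrile stock to 25 μM final. Incubated at 37 °C for 1–3 h with regular sampling, acetonitrile precipitation, HPLC-UV at 212 nm. Half-life from linear regression of mean concentration–time data.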

Molecule `CCOC(=O)/C=C/[C@H](CCC(N)=O)NC(=O)[C@H](Cc1ccccc1)n1ccc(C)c(NC(=O)OCc2ccccc2)c1=O` has a K obs / 1 [1] of 25800 M⁻¹ s⁻¹.
With `CCOC(=O)c1ccc(OCCC2CCN(c3ccc(C)nn3)CC2)cc1` [PIRODAVIR] the CC50 [2] was greater than 10 µM and the EC50 [3] was 44 nM.
`CCOC(=O)/C=C/[C@H](CCC(N)=O)NC(=O)[C@H](Cc1ccc(F)cc1)n1cccc(NC(=O)OCc2ccccc2)c1=O` gave a K obs / 1 [1] of 81400 M⁻¹ s⁻¹, a CC50 [4] greater than 10 µM and a CC50 [5] greater than 10 µM. For the same molecule, the CC50 [6] was greater than 320 µM and the EC50 [3] was 14 nM.
`CCOC(=O)/C=C/[C@H](C[C@@H]1CCNC1=O)NC(=O)[C@H](Cc1ccc(F)cc1)n1cccc(NC(=O)c2cc(C)on2)c1=O` gave a CC50 [7] greater than 10 µM, a K obs / 1 [1] of 1.25e+06 M⁻¹ s⁻¹ and a metabolised at 0.5 h [8] of 95%. The CC50 [9] was greater than 10 µM, the CC50 [10] was greater than 10 µM and the EC50 [3] was 2 nM.
Molecule `CCOC(=O)/C=C/[C@H](CCC(N)=O)NC(=O)Cn1cccc(NC(=O)OCc2ccccc2)c1=O` has a CC50 [2] greater than 10 µM and an EC50 [3] greater than 10000 nM.
`CCOC(=O)/C=C/[C@H](CCC(N)=O)NC(=O)[C@H](Cc1ccccc1)n1cccc(NC(=O)C2CCCO2)c1=O` (stereo partly specified) gave a CC50 [2] greater than 10 µM, a K obs / 1 [1] of 3750 M⁻¹ s⁻¹ and an EC50 [3] of 1780 nM.
`CCOC(=O)/C=C/[C@H](CCC(N)=O)NC(=O)[C@H](Cc1ccccc1)n1ccc(C)c(NC(=O)c2cc(C)on2)c1=O` showed a K obs / 1 [1] of 116000 M⁻¹ s⁻¹.
With `CCOC(=O)/C=C/[C@H](CCC(N)=O)NC(=O)[C@H](Cc1ccccc1)n1cccc(NC(=O)c2cc(C)on2)c1=O` the CC50 [2] was greater than 10 µM, the K obs / 1 [1] was 329000 M⁻¹ s⁻¹ and the EC50 [3] was 16 nM.
With `CCOC(=O)/C=C/[C@H](CCC(N)=O)NC(=O)[C@H](Cc1ccccc1)n1cccc(NC(=O)c2cc(Cl)on2)c1=O` the CC50 [2] was greater than 10 µM, the K obs / 1 [1] was 134000 M⁻¹ s⁻¹ and the EC50 [3] was 24 nM.
`CCOC(=O)/C=C/[C@H](CCC(N)=O)NC(=O)[C@H](CC1CCCCC1)n1cccc(NC(=O)OCc2ccccc2)c1=O` showed a CC50 [2] greater than 10 µM, a K obs / 1 [1] of 6500 M⁻¹ s⁻¹ and an EC50 [3] of 178 nM.
In the case of `CCOC(=O)/C=C/[C@H](C[C@@H]1CCNC1=O)NC(=O)[C@H](Cc1ccc(F)c(F)c1)n1cccc(NC(=O)c2cc(C)on2)c1=O`, the CC50 [7] is reported as greater than 10 µM, the K obs / 1 [1] is reported as 1.8e+06 M⁻¹ s⁻¹ and the metabolised at 0.5 h [8] is reported as 80%. It also gave a half-life [11] of 84 min, a CC50 [9] greater than 10 µM and a CC50 [10] greater than 10 µM. The EC50 [3] was 1 nM.
